Measured values from different studies.
Protocols differ between the studies behind these lines.
Cell line: MDA-MB-231
Effect on: cell growth or viability

SMILES	assay	setting	IC50
COc1ccccc1/C=N/N=C1\C(=O)Nc2ccccc21	MTT	48 h	26.3 µg/mL
Cc1cc(NS(=O)(=O)c2ccc(NC(=O)/C(C#N)=C/c3cccnc3)cc2)no1	MTT	48 h	184 µM
C[C@H]1[C@H](C)CC[C@]2(C)CC[C@]3(C)C(=CC(=O)[C@@H]4[C@@]5(C)CC[C@@H](O)[C@](C)(C(=O)NCc6cn(-c7cccc(C(F)(F)F)c7)nn6)[C@@H]5CC[C@]43C)[C@H]12	MTT	24 h	70.4 µM
O=[N+]([O-])c1ccc(NC(=S)N/N=C/c2cccc3cc4ccccc4nc23)cc1	MTT	48 h	> 50 µM
Cc1ccc(S(=O)(=O)n2cc(/C=N/NC(=O)c3cc4ccccc4cc3O)c3ccccc32)cc1	MTT	48 h	16.4 µM
CC(=O)O[C@@]12CO[C@@H]1C[C@H](O)[C@@]1(C)C(=O)[C@H](O)C3=C(C)[C@@H](OC(=O)[C@H](O)[C@@H](NC(=O)OC(C)(C)C)c4ccccc4)C[C@@](O)([C@@H](OC(=O)c4ccccc4)[C@H]21)C3(C)C	MTT	24 h	> 50 µg/mL
O=C(Nc1ccc(Oc2nc3ccccc3n3cnnc23)cc1)Nc1cccc(Cl)c1	MTT	24 h	33.6 µM
C[C@H]1[C@H](C)CC[C@]2(C(=O)O)CC[C@]3(C)C(=CC[C@@H]4[C@@]5(C)CC[C@H](O)C(C)(C)[C@@H]5CC[C@]43C)[C@H]12	thymidine uptake	24 h	13.1 µM
Cc1ccc(S(=O)(=O)n2cc(/C=N/NC(=O)c3ccc([N+](=O)[O-])cc3)c3ccccc32)cc1	MTT	48 h	38.6 µM
Cc1cc(NS(=O)(=O)c2ccc(NC(=O)/C(C#N)=C/c3ccc(N4CCOCC4)cc3)cc2)no1	MTT	48 h	83.3 µM
C=CC(C)(C)c1[nH]cnc1/C=C1/NC(=O)[C@H](C(C)C)NC1=O	SRB		> 15 µM
CC(=O)N1CCC(Nc2cc(C(=O)NC[C@H](O)CN3CCc4ccccc4C3)ncn2)CC1	CCK-8	72 h	> 100 µM
CO[C@H]1[C@H](O[C@H]([C@H]2O[C@@H](n3ccc(=O)[nH]c3=O)[C@H](O)[C@@H]2O)[C@H](NCCCNC(=O)[C@@H](NC(=O)[C@@H](NC(=O)N[C@H](C(=O)O)C(C)C)[C@@H]2CCN=C(N)N2)[C@@H](O)C(C)C)C(=O)O)O[C@H](CN)[C@H]1O	WST-1		> 35 µM
Cc1ccc(S(=O)(=O)n2cc(/C=N/NC(=O)c3ccccc3C)c3ccccc32)cc1	MTT	48 h	27.2 µM
COc1ccc(-n2cc(CNC(=O)[C@@]3(C)[C@H](O)CC[C@@]4(C)[C@H]3CC[C@]3(C)[C@@H]4C(=O)C=C4[C@@H]5[C@@H](C)[C@H](C)CC[C@]5(C)CC[C@]43C)nn2)cc1	MTT	24 h	76.6 µM
CNC(=S)N/N=C/c1cccc2cc3ccccc3nc12	MTT	48 h	18.9 µM
Cc1ccc(S(=O)(=O)n2cc(/C=N/NC(=O)Cc3ccccc3C(F)(F)F)c3ccccc32)cc1	MTT	48 h	20.1 µM
C=CCn1c(=O)c2cnc(Nc3ccc(N4CCN(C)CC4)cc3)nc2n1-c1ccc2c(n1)[C@@](O)(CC)CC2	ATP luminescence	72 h	0.627 µM
